Source: PubChem (Johns Hopkins Ion Channel Center)
Hits are enriched below; roughly 3.5% of the tested compounds scored in any of these assays.
RGS4 inh: inhibitors of human RGS4; P49798; HEK293 M3R/RGS4 inducible, Fluo-4 calcium flux; stronger effect = higher value; triggered by carbachol at its EC20; B-score at 10 µM; hit rate 0.45% among 310,000; AID 463165;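 active = B-score, a plate-corrected calcium signal, over three deviations above library mean, with baseline fluorescence within five deviations of library mean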;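 note: RGS4 expression induced by doxycycline in cells with stable M3 receptor; B-score is computed from the integrated fluorescence ratio over baseline after carbachol; higher B-score means a larger calcium signal and so more RGS4 inhibition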
Target sequence (P49798 whole entry, looked up): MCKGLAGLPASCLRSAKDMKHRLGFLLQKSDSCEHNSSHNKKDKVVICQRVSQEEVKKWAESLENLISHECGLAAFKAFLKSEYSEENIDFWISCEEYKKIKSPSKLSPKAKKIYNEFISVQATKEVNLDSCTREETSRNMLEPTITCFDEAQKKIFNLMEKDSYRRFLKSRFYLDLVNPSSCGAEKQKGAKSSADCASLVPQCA
MrgX1 agonist: human MrgX1 receptor agonism, primary screen; MrgX1-HEK293 cells, Fluo-4 calcium fluorescence, agonist mode; stronger effect = higher value; hit rate 0.44% among 310,000; Q96LB2; B-score at 10 µM;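 active = calcium response B-score plate-corrected fluorescence ratio at least 3 library SD, with starting fluorescence B-score inside 5 SD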
Target sequence (Q96LB2 whole entry, looked up): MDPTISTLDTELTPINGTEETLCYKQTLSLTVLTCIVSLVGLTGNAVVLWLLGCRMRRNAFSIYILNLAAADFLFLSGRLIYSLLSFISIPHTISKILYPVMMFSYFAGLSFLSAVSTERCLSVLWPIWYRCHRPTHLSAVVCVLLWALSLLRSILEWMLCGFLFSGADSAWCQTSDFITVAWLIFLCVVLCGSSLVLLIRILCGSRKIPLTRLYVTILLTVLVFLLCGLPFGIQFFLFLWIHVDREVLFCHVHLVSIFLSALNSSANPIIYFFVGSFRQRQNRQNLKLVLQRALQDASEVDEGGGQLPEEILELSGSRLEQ
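System: HEK293 cells stably expressing human MrgX1 receptor; Dosing: test compound in the initial addition of three; Schedule: overnight plating, then 30 min 37 °C plus 30 min room-temperature dye loading; Detection: kinetic calcium dye fluorescence, Fluo-4 NW; Controls: per-plate positive and negative controls for Z′ factor.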
MrgX1 antag: antagonists of human MrgX1 receptor; Q96LB2; MRGX1-HEK293 calcium flux, Fluo-4, BAM8-22 antagonism; stronger effect = lower value; B-score at 10 µM; hit rate 1.3% among 310,000; AID 588676;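 active = calcium-response B-score plate-corrected more than 3 library SD below zero, starting fluorescence within 5 deviations, no agonist response on first addition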;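 note: peak minus trough fluorescence over baseline after final BAM8-22 challenge near maximal dose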
MrgX1 allo act: human MrgX1 positive allosteric modulation, primary screen | MrgX1-HEK293, Fluo-4 calcium flux, FDSS; stronger effect = higher value | B-score at 10 µM | hit rate 0.63% among 310,000;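 active = plate-corrected calcium response at least 3 library SD above typical, normal starting fluorescence, not activating the receptor alone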;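 note: compound read alongside a low EC10 to EC30 dose of BAM8-22 agonist; peak minus trough fluorescence over baseline measured at the second addition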
RGS4 pot: potentiators or activators of RGS4; B-score at 10 µM; hit rate 0.92% among 310,000; HEK293 M3R/inducible RGS4, carbachol calcium flux Fluo4; stronger effect = lower value; AID 463111;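 active = B-score of the integrated calcium signal more than 4 SD below the library mean, with starting fluorescence not abnormally high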;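 note: negative B-score means reduced calcium response which marks RGS4 activation or potentiation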
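System – HEK293 FlpIn-TREx cells, stable M3R, doxycycline-inducible RGS4 · Reagent – ECmax carbachol challenge · Times – compound preincubation 20 min at room temperature before agonist · Technique – Fluo4 fluorescence kinetic imaging of calcium · Measure – B score of integrated Fluo4 ratio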
MrgX1 antag conf: confirmation of human MrgX1 receptor antagonists. shares compounds with MrgX1 antag. MrgX1-HEK293, BAM8-22 calcium flux, Fluo-4; stronger effect = lower value. remaining BAM8-22 calcium response % of control (stronger effect = lower value), % at 10 µM. hit rate 19% among 2,300. AID 602420;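 active = remaining agonist calcium response no higher than 100% minus 3 SD of agonist-only control wells, with starting fluorescence near control levels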;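 note: agonist BAM8-22 given at a near maximal EC90 to ECmax level; peak minus minimum fluorescence divided by baseline after agonist addition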
HEK293 Ca flux: activity in parental HEK293 cells lacking MrgX1; hit rate 2% among 4,000; Fluo-4 calcium fluorescence, FDSS; fluorescence ratio F(max-min)/F0 at 10 µM; shares compounds with MrgX1 antag; AID 624111;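 active = duplicate-averaged calcium fluorescence ratio at least three times the standard deviation of buffer wells, a nonspecific response in parental cells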
HEK293 Ca counter: MrgX1 allosteric activator counter-screen hit in parental HEK293 cells. shares compounds with MrgX1 antag. hit rate 0.4% among 4,000. fluorescence ratio F(max-min)/F0 at 10 µM. parental HEK293 calcium flux, Fluo-4 fluorescence ratio; stronger effect = higher value;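 active = calcium fluorescence ratio, averaged over duplicates, at least 3 SD of the buffer-well ratio, meaning a nonspecific response in receptor-free cells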;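 note: untransfected parental HEK293 lacking MrgX1 used as counterscreen for MrgX1 allosteric activators; fluorescence change taken during the second addition on a kinetic imager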
HEK293 Ca cntr2: counter-screen for MrgX1 activators: effect in parental HEK293 cells. shares compounds with MrgX1 antag. Fluo-4 calcium fluorescence (FDSS); stronger effect = higher value. fluorescence ratio F(max-min)/F0 at 10 µM. hit rate 8.7% among 4,000;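 active = calcium fluorescence ratio at least three times the spread of buffer wells, meaning a non-specific response in parental cells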
Starred values were filed as active, the others as inactive; i = inactive; x = no result shown; ! = not active in a repeat.

SMILES | RGS4 inh | MrgX1 agonist | MrgX1 antag | MrgX1 allo act | RGS4 pot | MrgX1 antag conf | HEK293 Ca flux | HEK293 Ca counter | HEK293 Ca cntr2
CCc1ccc(NC(=O)CCC(=O)N2CCSc3ccccc32)cc1 | i | i | -5.2* | i | i | i | i | i | i
O=C(CCNC(=O)c1ccccc1Cl)Nc1nc(-c2ccc(F)cc2)cs1 | i | i | -5.5* | i | i | i | i | i | i
CCN(CC)c1ccc(/C=C/c2cc(-c3ccccc3)c3ccccc3n2)cc1 | i | i | -15* | i | i | i | 0.065* | i | i
O=C1OCCC1Sc1nc2cc(Cl)ccc2n1Cc1ccccc1 (configuration not stated) | i | i | i | i | i | x | x | x | x
CCN(C(=O)CSc1nc2ccccc2o1)C1CCS(=O)(=O)C1 (configuration not stated) | i | i | -4.7* | i | i | i | i | i | i
CCOC(=O)Nc1nc(-c2ccc(Cl)cc2Cl)cs1 | i | i | -5.6* | i | i | i | i | i | i
CC(=O)c1cccc(NC(=O)Oc2ccccc2)c1 | i | i | -7.8* | i | i | i | i | i | i
O=C(Nc1ccc([N+](=O)[O-])cc1Cl)c1cc(Cl)ccc1O | x | i | i | i | x | x | x | x | x
CCN1CCN(Cc2ccc(NC(=O)c3ccc(C)c(NC(=O)c4ccno4)c3)cc2C(F)(F)F)CC1 | i | i | i | i | i | x | x | x | x
COc1cccc(NC(=O)C(OC(=O)c2cnc(C)cn2)c2ccccc2)c1 (configuration not stated) | i | i | -6.2* | i | i | i | i | i | i
COc1ccc(OC)c(C2C(C(=O)c3ccc(C)o3)=C(O)C(=O)N2c2cc(C)on2)c1 (configuration not stated) | i | i | i | i | i | x | x | x | x
CC1(C)N=C(SCC(=O)Nc2ccc(Cl)cc2Cl)C(c2ccccc2)=N1 | i | i | -7* | i | i | 80%* | i | i | i
Cc1cc(C)nc(NS(=O)(=O)c2ccc(N)cc2)n1 | i | i | -4.7*! | i | i | i | i | i | i
O=C(NCc1ccccc1)c1c[nH]c2cc3c(cc2c1=O)OCCO3 | i | i | -5.5* | i | i | i | i | i | i
CC(=O)NC(CC(=O)O)c1ccccc1 (configuration not stated) | i | i | i | i | i | x | x | x | x
COC(=O)CSc1nc(N)c(C#N)c(-c2ccco2)c1C#N | i | i | i | i | i | x | x | x | x
COc1ccc(N=Cc2[nH]c3ccccc3c2O)cc1 | i | i | i | i | i | x | x | x | x
O=C(Cn1cnc2c(nnn2-c2cccc(Cl)c2)c1=O)NCc1ccccc1 | i | i | i | i | i | x | x | x | x
CC(=O)c1cccc(NC(=O)Nc2ccc3c(c2)N(C)C(=O)CS3)c1 | i | i | -9* | i | i | 3.0%* | i | i | i
Cc1cc(N2CCCCC2)nc2ccccc12 | i | i | i | i | i | x | x | x | x
Cc1cccc(NC(=O)CCN2CCN(C/C=C/c3ccccc3)CC2)c1 | i | i | -6.1* | i | i | i | i | i | i
NS(=O)(=O)c1cccc(NC(=O)c2ccno2)c1 | i | i | i | i | i | x | x | x | x
O=C(Oc1ccc(N(Cc2cccs2)C2=NS(=O)(=O)c3ccccc32)cc1)c1ccccc1F | i | i | i | i | i | x | x | x | x
